Source: ChEMBL document CHEMBL4715832, “Isoquinoline-based biaryls as a robust scaffold for microtubule inhibitors” (Eur J Med Chem, 2020)
The source made the active and inactive calls. No cut-off for these calls is given here.

Tests used:
HeLa [1] = experiment: Antiproliferative activity against human HeLa cells assessed as reduction in cell growth after 48 hrs by resazurin dye based fluorescence assay; assay type: functional
Summary of the method: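 HeLa cells grown in DMEM with 10% FCS and penicillin/streptomycin, 37 °C, 5% CO2. Seeded 5,000 cells/well, treated 24 h later with DMSO 1% final, then incubated 48 h. Resazurin reduction to resorufin measured over 3 h at 37 °C by fluorescence (ex 544/em 590 nm). Normalised to cosolvent control (100%) and cell-free wells (0%). Means of at least three independent experiments.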

HL-60 = experiment: Antiproliferative activity against human HL-60 cells assessed as reduction in cell growth after 24 hrs by MTT assay; assay type: functional, cell-based; conditions: HL-60, 24 h
Summary of the method: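 HL-60 cells grown in RPMI 1640 with 10% FCS, no antibiotics, 37 °C, 5% CO2. Seeded 9,000 cells/well, treated 24 h later with DMSO cosolvent at 1% final. After 24 h, MTT 0.5 mg/mL for 2 h, absorbance read. Normalised to cosolvent control (100%) and Triton X-100-treated cells (0%). Means of at least three independent experiments.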

HeLa [2] = experiment: Cell cycle arrest in human HeLa cells assessed as accumulation at G2/M phase at 500 nM measured after 24 hrs by propidium iodide staining based flow cytometry; assay type: functional
Summary of the method: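 HeLa cells seeded 50,000/well, treated 24 h; collected, stained with 2 mg/mL propidium iodide at 4 °C for 30 min, analysed by flow cytometry (30,000 cells per condition); cells assigned to sub-G1, G1, S and G2/M by DNA content (PI signal). DMSO cosolvent 1% final.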

HeLa [3] = experiment: Induction of microtubule network depolymerization in human HeLa cells assessed as appearance of defective spindles at 120 nM after 24 hrs by immunofluorescence staining based confocal microscopic analysis; assay type: cell-based
Summary of the method: (§1)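 HeLa cells on glass coverslips (50,000/well), adhered 18 h, then treated 24 h (DMSO 1% final). Fixed with 0.5% glutaraldehyde, quenched with 0.1% NaBH4, blocked in PBS + 10% FCS. Stained with rabbit anti-alpha-tubulin (1:400, 1 h) and Alexa 488 goat anti-rabbit secondary, with DAPI nuclear counterstain. Imaged by confocal microscopy with z-stack projections.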

[4] = Toxicity in Balb/c mouse at 25 mg/kg, iv administered at 48 hrs interval for 3 times; assay type: organism-based; conditions: in vivo
Summary of the method: (§2)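 Male and female Balb/c mice dosed 3 times at 48 h intervals with 25 mg/kg of the phosphate prodrug, by the route named, and monitored for tolerability.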

HeLa [5] = experiment: Induction of microtubule network depolymerization in human HeLa cells assessed as appearance of defective chromosome alignment at 120 nM after 24 hrs by immunofluorescence staining based confocal microscopic analysis; assay type: cell-based; summary of the method: as §1
[6] = Toxicity in Balb/c mouse at 25 mg/kg, ip administered at 48 hrs interval for 3 times; assay type: organism-based; conditions: in vivo; summary of the method: as §2
HeLa [7] = experiment: Induction of microtubule network depolymerization in human HeLa cells assessed as accumulation of rounded cells at 120 nM after 24 hrs by immunofluorescence staining based confocal microscopic analysis; assay type: cell-based; summary of the method: as §1
HeLa [8] = experiment: Induction of microtubule network depolymerization in human HeLa cells after 24 hrs by immunofluorescence staining based confocal microscopic analysis; assay type: cell-based
Summary of the method: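 HeLa cells seeded on glass coverslips (50,000 cells/well), allowed to adhere 18 h, then treated 24 h. Fixed with 0.5% glutaraldehyde, quenched with 0.1% NaBH4, blocked with PBS + 10% FCS. Stained with rabbit anti-alpha-tubulin (1:400, 1 h), then Alexa Fluor 488 anti-rabbit secondary, with DAPI nuclear counterstain. Imaged by confocal microscopy, including z-stack projections.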

HeLa [9] = experiment: Induction of microtubule network depolymerization in human HeLa cells assessed as induction of mitotic arrest at 120 nM after 24 hrs by immunofluorescence staining based confocal microscopic analysis; assay type: cell-based; summary of the method: as §1
HeLa [10] = experiment: Inhibition of tubulin polymerization in human HeLa cells harboring EB3-YFP plasmid assessed as disappearance of […] comet at 10 uM after 2 mins by microscopic analysis; assay type: cell-based
Summary of the method: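 HeLa cells (12,000/well) transiently transfected 24 h after seeding with EB3-YFP plasmid, imaged 24 h later by spinning-disc confocal at 37 °C, 5% CO2 (514 nm, 300 ms exposure, 45 frames/min). Five reference frames taken, compound added, 2 min incubation, then 5 more frames. EB3 comets counted by maxima detection; 7 cells from three independent trials.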

[11] = Solubility of compound in aqueous buffer; assay type: physicochemical
[12] = Toxicity in iv dosed Balb/c mouse; assay type: organism-based; conditions: in vivo
Summary of the method: (§3)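 Single-administration dose escalation in male and female Balb/c mice, given i.p. or i.v., to find the maximal tolerated dose of the phosphate prodrug.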

[13] = Toxicity in ip dosed Balb/c mouse; assay type: organism-based; conditions: in vivo; summary of the method: as §3
Homo sapiens = organism: Homo sapiens; experiment: Inhibition of porcine tubulin polymerization at 16 uM preincubated for 10 mins followed by GTP addition by turbidimetric method
Summary of the method: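 Purified porcine brain tubulin (99% purity) pre-incubated 10 min at 37 °C with compound at 16 µM in buffer containing 3% DMSO and 10% glycerol. Polymerisation started at time zero by adding GTP to 1 mM. Absorbance at 340 nm followed over time at 37 °C as the turbidity read-out.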

With `COc1cc(-c2nccc3c(OC)c(OC)c(OC)cc23)ccc1OP(=O)(O)O` the EC50 (HeLa [1]) was > 100 µM and the EC50 (HL-60) was > 100 µM.
For `COc1ccc([C@H](O)c2nccc3c(OC)c(OC)c(OC)cc23)cc1`, the EC50 (HeLa [1]) was > 100 µM.
With `COc1cc(-c2nccc3c(OC)c(OC)c(OC)cc23)ccc1O` the EC50 (HeLa [1]) was 50 µM.
For `COc1cc2c(-c3cc(OC)c(OC)c(OC)c3)nccc2cc1OP(=O)([O-])[O-].[Na+].[Na+]`, the Activity (HeLa [2]) was “Active”, the Activity (HeLa [3]) was “Active” and the Activity [4] was “Non-Toxic”. For the same molecule, the Activity (HeLa [1]) was “Dose-dependent effect”, the EC50 (HeLa [1]) was 0.17 µM and the Activity (HeLa [5]) was “Active”. For the same molecule, the Activity [6] was “Non-Toxic”, the Activity (HeLa [7]) was “Active” and the Activity (HeLa [8]) was “Dose-dependent effect”. The Activity (HeLa [9]) was “Active”, the EC50 (HL-60) was 0.57 µM and the inhibition (HeLa [10]) was “Active”. For the same molecule, the solubility [11] was > 10 mM, the MTD [12] was 50 mg/kg and the MTD [13] was 32 mg/kg.
In the case of `COC(=O)Nc1nc2cc(C(=O)c3cccs3)ccc2[nH]1` [NOCODAZOLE], the EC50 (HeLa [1]) is reported as 0.04 µM.
With `COc1cc2c(c(OC)c1OC)-c1ccc(OC)c(=O)cc1[C@@H](NC(C)=O)CC2` the inhibition (Homo sapiens) was “Active”.
For `COc1ccc(-c2nccc3c(OC)c(OC)c(OC)cc23)c(C(=O)O)c1`, the EC50 (HeLa [1]) was > 100 µM.
